# According to ChEMBL document CHEMBL1629486, “Antimicrobial, antitumor and 5α-reductase inhibitor activities of some hydrazonoyl substituted pyrimidinones” (Eur J Med Chem, 2010):
# Columns and labels:
# MDA-MB-231 = assay: Growth inhibition of human MDA-MB-231 cells assessed as cell growth at 1 M after 48 hrs by sulforhodamine B assay; format: functional; design: scale not given: the % may be the effect or the level left
# How it was run: (§1)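 NCI 60-cell screen at a single high dose. Cells are grown in RPMI 1640 with 5% FBS and 2 mM L-glutamine, then plated at 5000–40,000 cells/well and held 24 h at 37 °C in 5% CO2 at 100% humidity. Drug is then added and plates are incubated another 48 h, with SRB staining as read-out. Results are given as growth percent (100 = no inhibition, 0 = no net growth, negative = lethality).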
# Rattus norvegicus [1] = organism: Rattus norvegicus; assay: Acute toxicity in albino rat; format: organism-based; conditions: in vivo
# How it was run: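 Male albino rats received injections of increasing doses. LD50 and LD90, the doses killing 50% and 90% of the animals, were calculated by the Austen and Brocklehurst method.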
# Rattus norvegicus [2] = assay: Effect on circulating testosterone and dihydrotestosterone level in sc dosed Sprague-Dawley rat by radioimmunoassay relative to anastrozole; format: functional
# How it was run: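 Serum testosterone and DHT were measured by RIA in ether extracts of serum (0.5 mL serum, 2 mL diethyl ether, 60 s shaking), without chromatography, in rats dosed at several levels. Relative potency is the ED50 of anastrozole divided by the ED50 of the test agent, where ED50 is the dose giving 50% of the pharmacological response.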
# EKVX = assay: Growth inhibition of human EKVX cells assessed as cell growth at 1 M after 48 hrs by sulforhodamine B assay; format: functional; design: scale not given: the % may be the effect or the level left; how it was run: as §1
# OVCAR-4 = assay: Growth inhibition of human OVCAR4 cells assessed as cell growth at 1 M after 48 hrs by sulforhodamine B assay; format: functional; design: scale not given: the % may be the effect or the level left; how it was run: as §1
# NCI-H226 = assay: Growth inhibition of human NCI-H226 cells assessed as cell growth at 1 M after 48 hrs by sulforhodamine B assay; format: functional; design: scale not given: the % may be the effect or the level left; how it was run: as §1
# [3] = test system: Syncephalastrum racemosum; assay: Antimicrobial activity against Syncephalastrum racemosum at 1 to 5 ug/ml by agar well diffusion method; format: functional
# How it was run: (§2)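 Agar well diffusion against bacteria and fungi. Inhibition zone is scored beyond the control: ++ 0.6–1.0 cm, + 0.1–0.5 cm, 0 no inhibition.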
# Bacillus subtilis = assay: Antimicrobial activity against Bacillus subtilis at 1 to 5 ug/ml by agar well diffusion method; format: functional; how it was run: as §2
# SF-268 = assay: Growth inhibition of human SF268 cells assessed as cell growth at 1 M after 48 hrs by sulforhodamine B assay; format: functional; design: scale not given: the % may be the effect or the level left
# How it was run: (§3)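 NCI 60-cell panel screen, single dose (1.0 M as printed). Cells grown in RPMI 1640 with 5% fetal bovine serum and 2 mM L-glutamine, seeded at 5000–40,000 cells/well, preincubated 24 h at 37 °C in 5% CO2 at 100% humidity, then exposed to compound for 48 h. Sulforhodamine B staining read-out. Result given as growth percent: 100 = no inhibition, 0 = no net growth, negative = lethality.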
# LOX IMVI = assay: Growth inhibition of human LOXIMVI cells assessed as cell growth at 1 M after 48 hrs by sulforhodamine B assay; format: functional; design: scale not given: the % may be the effect or the level left; how it was run: as §1
# TK-10 = assay: Growth inhibition of human TK10 cells assessed as cell growth at 1 M after 48 hrs by sulforhodamine B assay; format: functional; design: scale not given: the % may be the effect or the level left; how it was run: as §3
# PC-3 = assay: Growth inhibition of human PC3 cells assessed as cell growth at 1 M after 48 hrs by sulforhodamine B assay; format: functional; design: scale not given: the % may be the effect or the level left; how it was run: as §1
# SNB-19 = assay: Growth inhibition of human SNB19 cells assessed as cell growth at 1 M after 48 hrs by sulforhodamine B assay; format: functional; design: scale not given: the % may be the effect or the level left; how it was run: as §3
# SK-MEL-2 = assay: Growth inhibition of human SK-MEL-2 cells assessed as cell growth at 1 M after 48 hrs by sulforhodamine B assay; format: functional; design: scale not given: the % may be the effect or the level left; how it was run: as §3
# SW-620 = assay: Growth inhibition of human SW620 cells assessed as cell growth at 1 M after 48 hrs by sulforhodamine B assay; format: functional; design: scale not given: the % may be the effect or the level left; how it was run: as §3
# MCF7 = assay: Growth inhibition of human MCF7 cells assessed as cell growth at 1 M after 48 hrs by sulforhodamine B assay; format: functional; design: scale not given: the % may be the effect or the level left; how it was run: as §1
# SK-MEL-5 = assay: Growth inhibition of human SK-MEL-5 cells assessed as cell growth at 1 M after 48 hrs by sulforhodamine B assay; format: functional; design: scale not given: the % may be the effect or the level left; how it was run: as §3
# Penicillium italicum = assay: Antimicrobial activity against Penicillium italicum at 1 to 5 ug/ml by agar well diffusion method; format: functional; how it was run: as §2
# Escherichia coli = assay: Antimicrobial activity against Escherichia coli at 1 to 5 ug/ml by agar well diffusion method; format: functional; how it was run: as §2
# [4] = Growth inhibition of human Hs 578T cells assessed as cell growth at 1 M after 48 hrs by sulforhodamine B assay; format: functional; design: scale not given: the % may be the effect or the level left; how it was run: as §1
# Rattus norvegicus [5] = assay: Effect on circulating testosterone and dihydrotestosterone level in sc dosed Sprague-Dawley rat by radioimmunoassay; format: functional
# How it was run: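 Rats were given a range of doses of the 5α-reductase inhibitors. Serum testosterone and DHT were measured by radioimmunoassay with specific antisera, without prior chromatography. Serum (0.5 mL) was extracted with 2 mL peroxide-free diethyl ether by shaking for 60 s. Levels were compared with vehicle-treated controls, and ED50 was derived.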
# UACC-62 = assay: Growth inhibition of human UACC62 cells assessed as cell growth at 1 M after 48 hrs by sulforhodamine B assay; format: functional; design: scale not given: the % may be the effect or the level left; how it was run: as §3
# SN12C = assay: Growth inhibition of human SN12C cells assessed as cell growth at 1 M after 48 hrs by sulforhodamine B assay; format: functional; design: scale not given: the % may be the effect or the level left; how it was run: as §3
# SK-OV-3 = assay: Growth inhibition of human SKOV3 cells assessed as cell growth at 1 M after 48 hrs by sulforhodamine B assay; format: functional; design: scale not given: the % may be the effect or the level left; how it was run: as §3
# SNB-75 = assay: Growth inhibition of human SNB75 cells assessed as cell growth at 1 M after 48 hrs by sulforhodamine B assay; format: functional; design: scale not given: the % may be the effect or the level left; how it was run: as §3
# MOLT-4 = assay: Growth inhibition of human MOLT4 cells assessed as cell growth at 1 M after 48 hrs by sulforhodamine B assay; format: functional; design: scale not given: the % may be the effect or the level left; how it was run: as §1
# CAKI-1 = assay: Growth inhibition of human Caki1 cells assessed as cell growth at 1 M after 48 hrs by sulforhodamine B assay; format: functional; design: scale not given: the % may be the effect or the level left; how it was run: as §1
# SF-539 = assay: Growth inhibition of human SF539 cells assessed as cell growth at 1 M after 48 hrs by sulforhodamine B assay; format: functional; design: scale not given: the % may be the effect or the level left; how it was run: as §3
# OVCAR-8 = assay: Growth inhibition of human OVCAR8 cells assessed as cell growth at 1 M after 48 hrs by sulforhodamine B assay; format: functional; design: scale not given: the % may be the effect or the level left; how it was run: as §1
# HOP-92 = assay: Growth inhibition of human HOP92 cells assessed as cell growth at 1 M after 48 hrs by sulforhodamine B assay; format: functional; design: scale not given: the % may be the effect or the level left; how it was run: as §1
# HOP-62 = assay: Growth inhibition of human HOP62 cells assessed as cell growth at 1 M after 48 hrs by sulforhodamine B assay; format: functional; design: scale not given: the % may be the effect or the level left; how it was run: as §1
# 786-0 = assay: Growth inhibition of human 786-0 cells assessed as cell growth at 1 M after 48 hrs by sulforhodamine B assay; format: functional; design: scale not given: the % may be the effect or the level left; how it was run: as §1
# HCT-116 = assay: Growth inhibition of human HCT116 cells assessed as cell growth at 1 M after 48 hrs by sulforhodamine B assay; format: functional; design: scale not given: the % may be the effect or the level left; how it was run: as §1
# OVCAR-5 = assay: Growth inhibition of human OVCAR5 cells assessed as cell growth at 1 M after 48 hrs by sulforhodamine B assay; format: functional; design: scale not given: the % may be the effect or the level left; how it was run: as §1
# IGROV-1 = assay: Growth inhibition of human IGROV1 cells assessed as cell growth at 1 M after 48 hrs by sulforhodamine B assay; format: functional; design: scale not given: the % may be the effect or the level left; how it was run: as §1
# NCI-H460 = assay: Growth inhibition of human NCI-H460 cells assessed as cell growth at 1 M after 48 hrs by sulforhodamine B assay; format: functional; design: scale not given: the % may be the effect or the level left; how it was run: as §1
# Pseudomonas aeruginosa = assay: Antimicrobial activity against Pseudomonas aeruginosa at 1 to 5 ug/ml by agar well diffusion method; format: functional; how it was run: as §2
SMILES,Activity (MDA-MB-231),LD50 (Rattus norvegicus [1]),LD90 (Rattus norvegicus [1]),Ratio ED50 (Rattus norvegicus [2]),Activity (EKVX),Activity (OVCAR-4),Activity (NCI-H226),diameter of the inhibition zone (DIZ) [3],diameter of the inhibition zone (DIZ) (Bacillus subtilis),Activity (SF-268),Activity (LOX IMVI),Activity (TK-10),Activity (PC-3),Activity (SNB-19),Activity (SK-MEL-2),Activity (SW-620),Activity (MCF7),Activity (SK-MEL-5),diameter of the inhibition zone (DIZ) (Penicillium italicum),diameter of the inhibition zone (DIZ) (Escherichia coli),also measured
Cc1ccc(N/N=C(\C(=O)c2ccc(Cl)cc2)c2nc(C)cc(=O)[nH]2)cc1,95.9%,2663 µg/kg,4.35687 mg/kg,6.301,91.46%,116.35%,107.41%,0 cm,0 cm,107.28%,92.62%,136.08%,95.01%,103.64%,95.33%,93.7%,91.01%,82.48%,0 cm,0.6 cm,Activity [4]: 99.88%; ED50 (Rattus norvegicus [5]): 0.173 µg/kg; Activity (UACC-62): 90.8%; Activity (SN12C): 99.97%; Activity (SK-OV-3): 115.86%; Activity (SNB-75): 115.66%; Activity (MOLT-4): 98.62%; Activity (CAKI-1): 112.71%; Activity (SF-539): 85.29%; Activity (OVCAR-8): 100.7%; Activity (HOP-92): 90.99%; Activity (HOP-62): 94.24%; Activity (786-0): 82.91%; Activity (HCT-116): 86.94%; Activity (OVCAR-5): 121.85%; Activity (IGROV-1): 7.59%; Activity (NCI-H460): 105.3%; diameter of the inhibition zone (DIZ) (Pseudomonas aeruginosa): 0 cm
CC(=O)c1ccc(N/N=C(\C(=O)c2ccc(Cl)cc2)c2nc(C)cc(=O)[nH]2)cc1,85.96%,1870.34 µg/kg,2.25087 mg/kg,1.562,105.04%,99.2%,111%,0 cm,0 cm,95.91%,90.57%,120.15%,90.5%,95.91%,99.06%,98.45%,89.39%,88.4%,0 cm,0 cm,Activity [4]: 90.12%; ED50 (Rattus norvegicus [5]): 0.698 µg/kg; Activity (UACC-62): 80.29%; Activity (SN12C): 95.54%; Activity (SK-OV-3): 95.27%; Activity (SNB-75): 91.94%; Activity (MOLT-4): 84.16%; Activity (CAKI-1): 95%; Activity (SF-539): 90.87%; Activity (OVCAR-8): 92.95%; Activity (HOP-92): 97.73%; Activity (HOP-62): 116.72%; Activity (786-0): 103.17%; Activity (HCT-116): 90.39%; Activity (OVCAR-5): 91.69%; Activity (IGROV-1): 94.2%; Activity (NCI-H460): 103.13%; diameter of the inhibition zone (DIZ) (Pseudomonas aeruginosa): 0 cm
Cc1cc(=O)[nH]c(/C(=N/Nc2ccccc2)C(=O)c2ccc(Cl)cc2)n1,101.67%,2111.22 µg/kg,3.24592 mg/kg,5.166,103.39%,110.81%,108.67%,0 cm,0 cm,117.24%,98.95%,65.49%,92.58%,95.47%,102.42%,94.56%,90.11%,92.44%,0 cm,0.6 cm,Activity [4]: 83.59%; ED50 (Rattus norvegicus [5]): 0.211 µg/kg; Activity (UACC-62): 91.99%; Activity (SN12C): 93.24%; Activity (SK-OV-3): 98.31%; Activity (SNB-75): 128.46%; Activity (MOLT-4): 39.84%; Activity (CAKI-1): 103.86%; Activity (SF-539): 92.33%; Activity (OVCAR-8): 92.85%; Activity (HOP-92): 88.71%; Activity (HOP-62): 104.07%; Activity (786-0): 82.24%; Activity (HCT-116): 86.88%; Activity (OVCAR-5): 117.08%; Activity (IGROV-1): 17.65%; Activity (NCI-H460): 108.76%; diameter of the inhibition zone (DIZ) (Pseudomonas aeruginosa): 0 cm
